Active and inactive are the calls of the source. Unless noted, the rule behind the calls is not given here.
What was measured:
Mus musculus = test: In vivo inhibition of LDH in human A673 cells xenografted athymic nude CrTac:NCr-Foxn1nu mouse assessed as reduction in tumor LDH activity at 50 mg/kg, iv after 1 hr by NADH-based UV-VIS spectrometric method relative to control; type: functional, organism-based
Summary of the method: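 Female athymic nude mice carried SQ A673 flank xenografts (2 million cells) and received a single IV dose of 50 mg/kg in PBS-based vehicle. Four mice per time point were sacrificed at 1, 3, 6 and 24 h. Frozen tumor (10–50 mg) was pulverized and lysed in PBS pH 7.4 with 0.1% Triton X-100 on ice for 1 h. Cleared lysate (10–20 μg) was assayed with 10 mM pyruvate and 0.3 mM final NADH, reading NADH oxidation at 340 nm at 37 °C.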

[1] = Oral bioavailability in CD-1 mouse at 50 mg/kg and measured up to 24 hrs by LC/MS-MS analysis; type: ADME, organism-based; conditions: in vivo
Summary of the method: (§1)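 Male CD1 mice, about 6–8 weeks old and 20–30 g, were dosed PO at 40 or 50 mg/kg in 0.1 M NaOH in PBS, pH 7–8.5, prepared the same day. Three mice per cohort. Dorsal metatarsal vein blood was collected into heparin at 15, 30 min and 1, 2, 4, 8, 12, 24 h. Plasma was spun at 4 °C, frozen at –75 °C and quantified by LC–MS/MS.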

[2] = AUClast in CD-1 mouse at 50 mg/kg, po and measured up to 24 hrs by LC/MS-MS analysis; type: ADME, organism-based; design: route oral, dose 50 mg/kg, time <=24; conditions: in vivo; summary of the method: as §1
[3] = Cmax in CD-1 mouse at 50 mg/kg, po and measured up to 24 hrs by LC/MS-MS analysis; type: ADME, organism-based; design: route oral, dose 50 mg/kg, time <=24; conditions: in vivo; summary of the method: as §1
[4] = Genotoxicity in Salmonella typhimurium by Ames test; type: toxicity; conditions: salmonella enterica subsp. enterica serovar typhimurium
[5] = molecular target: L-lactate dehydrogenase A chain (Homo sapiens, UniProt P00338); test: Inhibition of recombinant human LDHA using sodium pyruvate as substrate preincubated for 5 mins followed by diaphorase/resazurin addition and measured after 20 mins by fluorescence based assay
Sus scrofa = organism: Sus scrofa; test: Inhibition of porcine heart MDH using malic acid as substrate preincubated for 10 mins followed by substrate addition and measured after 5 mins by resazurin based fluorescence based assay; conditions: time 15.0 min
[6] = Half life in rat liver microsomes at 1 uM in presence of NADPH by LC-MS/MS; type: ADME, Microsome
Cytochrome P450 2C8 = molecular target: T1, Cytochrome P450 2C8 (Homo sapiens, UniProt P10632); test: Inhibition of CYP2C8 (unknown origin) assessed as inhibitory concentration; type: ADME
T1 sequence (P10632 whole entry): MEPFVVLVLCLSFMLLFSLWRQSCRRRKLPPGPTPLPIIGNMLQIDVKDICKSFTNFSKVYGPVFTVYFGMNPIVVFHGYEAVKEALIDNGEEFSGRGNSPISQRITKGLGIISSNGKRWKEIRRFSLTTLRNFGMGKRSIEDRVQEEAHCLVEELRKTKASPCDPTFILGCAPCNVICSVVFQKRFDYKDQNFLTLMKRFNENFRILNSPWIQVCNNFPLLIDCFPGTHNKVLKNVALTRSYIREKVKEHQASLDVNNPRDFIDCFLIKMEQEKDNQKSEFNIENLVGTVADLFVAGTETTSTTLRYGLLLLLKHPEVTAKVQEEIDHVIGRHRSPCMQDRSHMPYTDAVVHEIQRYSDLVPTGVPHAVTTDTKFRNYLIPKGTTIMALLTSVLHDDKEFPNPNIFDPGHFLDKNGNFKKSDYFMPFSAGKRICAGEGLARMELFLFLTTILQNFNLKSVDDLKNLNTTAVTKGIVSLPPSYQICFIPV

Cytochrome P450 2B6 = molecular target: T2, Cytochrome P450 2B6 (Homo sapiens, UniProt P20813); test: Inhibition of CYP2B6 (unknown origin) assessed as inhibitory concentration; type: ADME
T2 sequence (P20813 whole entry): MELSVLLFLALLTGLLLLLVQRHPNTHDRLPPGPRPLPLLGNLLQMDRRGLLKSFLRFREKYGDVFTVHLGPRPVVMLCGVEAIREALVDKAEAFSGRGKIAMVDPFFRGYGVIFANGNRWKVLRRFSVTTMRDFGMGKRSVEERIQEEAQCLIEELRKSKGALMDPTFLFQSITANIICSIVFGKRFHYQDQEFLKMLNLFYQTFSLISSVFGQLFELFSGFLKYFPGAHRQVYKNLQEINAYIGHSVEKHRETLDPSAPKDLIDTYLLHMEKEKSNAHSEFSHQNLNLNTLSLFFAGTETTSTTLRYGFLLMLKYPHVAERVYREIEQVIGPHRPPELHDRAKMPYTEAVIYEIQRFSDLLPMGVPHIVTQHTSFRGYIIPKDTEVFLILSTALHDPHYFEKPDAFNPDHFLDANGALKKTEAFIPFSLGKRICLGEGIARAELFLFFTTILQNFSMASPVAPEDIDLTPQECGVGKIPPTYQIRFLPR

[7] = Oral bioavailability in CD-1 mouse at 40 mg/kg and measured up to 24 hrs by LC/MS-MS analysis; type: ADME, organism-based; conditions: in vivo
Summary of the method: (§2)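 Male CD1 mice, 6–8 weeks, about 20–30 g, three per cohort. Dosed PO at 40 or 50 mg/kg, or IV at 10 mg/kg for reference, in PBS with […] (pH 7–8). Dorsal metatarsal blood was taken into heparin at 15 min to 24 h (PO) or 5 min to 24 h (IV). Plasma was frozen and quantified by LC–MS/MS.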

[8] = AUC last in CD-1 mouse at 40 mg/kg, po and measured up to 24 hrs by LC/MS-MS analysis; type: ADME, organism-based; design: route oral, dose 40 mg/kg, time <=24; conditions: in vivo; summary of the method: as §2
[9] = Cmax in CD-1 mouse at 40 mg/kg, po and measured up to 24 hrs by LC/MS-MS analysis; type: ADME, organism-based; design: route oral, dose 40 mg/kg, time <=24; conditions: in vivo; summary of the method: as §2
[10] = Terminal half life in CD-1 mouse at 40 mg/kg, po and measured up to 24 hrs by LC/MS-MS analysis; type: ADME, organism-based; conditions: in vivo; summary of the method: as §2
CYP2C8 = molecular target: T3, CYP2C8 (Homo sapiens, UniProt P10632); test: Inhibition of CYP2C8 (unknown origin) at 10 uM relative to control; type: ADME
T3 sequence (P10632 whole entry): T1 sequence (P10632 whole entry)

CYP2B6 = molecular target: T4, CYP2B6 (Homo sapiens, UniProt P20813); test: Inhibition of CYP2B6 (unknown origin) at 10 uM relative to control; type: ADME
T4 sequence (P20813 whole entry): T2 sequence (P20813 whole entry)

CYP2C9 = CYP2C9 (Homo sapiens, UniProt P11712); test: Inhibition of CYP2C9 (unknown origin) at 10 uM relative to control; type: ADME
Chain of CYP2C9 (P11712 whole entry): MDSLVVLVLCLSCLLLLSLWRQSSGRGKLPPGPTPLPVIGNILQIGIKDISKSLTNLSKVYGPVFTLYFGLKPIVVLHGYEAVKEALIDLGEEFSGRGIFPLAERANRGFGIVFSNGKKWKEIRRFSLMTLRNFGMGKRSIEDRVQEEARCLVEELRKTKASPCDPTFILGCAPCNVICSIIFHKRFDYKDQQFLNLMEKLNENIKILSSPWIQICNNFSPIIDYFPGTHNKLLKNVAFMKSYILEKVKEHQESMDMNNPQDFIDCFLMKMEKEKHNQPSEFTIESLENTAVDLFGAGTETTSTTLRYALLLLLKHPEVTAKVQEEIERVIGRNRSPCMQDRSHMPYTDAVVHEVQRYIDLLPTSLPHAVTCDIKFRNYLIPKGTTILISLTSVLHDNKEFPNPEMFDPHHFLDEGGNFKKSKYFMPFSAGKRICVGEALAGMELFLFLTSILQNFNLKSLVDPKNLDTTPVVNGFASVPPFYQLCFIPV

| SMILES | inhibition (Mus musculus) | F [1] [%] | AUClast [2] [ng·h/mL] | Cmax [3] [ng/mL] | Activity [4] | IC50 [5] [µM] | inhibition (Sus scrofa) | half-life at 1 µM [6] [h] | INH (Cytochrome P450 2C8) [µM] | INH (Cytochrome P450 2B6) [µM] | F [7] [%] | AUClast [8] [ng·h/mL] | Cmax [9] [ng/mL] | beta t1/2 [10] [h] | inhibition at 10 µM (CYP2C8) [%] | inhibition at 10 µM (CYP2B6) [%] | inhibition at 10 µM (CYP2C9) [%] |
| --- | --- | --- | --- | --- | --- | --- | --- | --- | --- | --- | --- | --- | --- | --- | --- | --- | --- |
| Cc1ccc(C#Cc2cccc(-c3nn(-c4nc(C(=O)O)cs4)c(CC4CC4)c3Cc3ccc(S(N)(=O)=O)c(F)c3)c2)s1 | Active | 64 | 53540 | 8830 | Non-Toxic | 0.04 | inactive | > 2 | 7.5 | 14 |  |  |  |  |  |  |  |
| Cc1ccc(C#Cc2cc(-c3nn(-c4nc(C(=O)O)cs4)c(CC4CC4)c3Cc3ccc(S(N)(=O)=O)c(F)c3)ccc2F)s1 | Active |  |  |  | Non-Toxic | 0.057 | inactive | > 2 |  |  | 73.8 | 31390 | 5260 | 2.78 | 80 | 46 | 45 |

— ChEMBL document CHEMBL4665801, “Pyrazole-Based Lactate Dehydrogenase Inhibitors with Optimized Cell Activity and Pharmacokinetic Properties” (J Med Chem, 2020)
